Laboratory results taken from ChEMBL document CHEMBL4680165, “β-Lactams with antiproliferative and antiapoptotic activity in breast and chemoresistant colon cancer cells” (Eur J Med Chem, 2020).
Calls of active or inactive are those of the source. No cut-off for these calls is given here.

Key:
[1] = tested on: HEK-293T; assay: Antiproliferative activity against human HEK293T cells assessed as reduction in cell viability after 72 hrs by alamar blue assay; type: cell-based
Outline: (§1)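 Cells seeded at 5 x 10^3/well (MCF-7) or 1 x 10^4/well (HT-29, HEK-293T) and treated after 24 h with serial dilutions (0.001-100 µM) in 1% v/v ethanol vehicle. Alamar Blue 10% v/v added at 72 h, then 3-5 h at 37 °C in the dark; fluorescence ex 530/em 590 nm. Viability relative to vehicle; IC50 from dose-response curves; mean of three experiments in triplicate.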

[2] = tested on: MCF7; assay: Antiproliferative activity against human MCF7 cells assessed as reduction in cell viability after 72 hrs by alamar blue assay; type: functional, cell-based; conditions: MCF7, 72 h; outline: as §1
[3] = tested on: MCF7; assay: Induction of apoptosis in human MCF7 cells assessed as downregulation of Mcl-1 expression level measured after 48 hrs by Western blot analysis; type: functional, cell-based; conditions: dose 0.05-0.5 µM
Outline: (§2)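 MCF-7 cells (1 × 10^5 per flask) were treated at 0.05, 0.1 and 0.5 µM for 48 and 72 h; vehicle was 0.1% v/v ethanol. Lysis was in RIPA buffer with protease and phosphatase inhibitors. Equal protein (BCA) was run on 12% SDS-PAGE and blotted for Mcl-1, Bcl-2 and survivin, with GAPDH as loading control and ECL detection. Three independent experiments.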

[4] = molecular target: UDP-glucuronosyltransferases (UGTs) (Homo sapiens, UniProt O60656+O75310+O75795+P06133+P0DTE4+P0DTE5+P16662+P19224+P22309+P22310+P35503+P35504+P36537+P54855+Q6UWM9+Q9BY64+Q9HAW7+Q9HAW8+Q9HAW9); assay: Metabolic stability in human liver microsomes assessed as UGT-mediated N-glucuronidation by measuring intrinsic clearance at 3 uM measured up to 45 mins by LC-MS/MS analysis; type: ADME; conditions: liver microsomes, read-out: CLH
Outline: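 Pooled human liver microsomes (0.5 mg/mL protein final) with alamethicin (25 µg/mg) in 0.1 M phosphate pH 7.4, compound 3 µM final (0.25% DMSO), preincubated 37 °C. Reaction started with UDPGA (1 mM final). Sampled at 0, 5, 15, 30, 45 min into methanol, analysed by LC-MS/MS. Minus-UDPGA control run 45 min. Single incubations; t½ and CLint taken from the elimination rate constant.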

[5] = tested on: MCF7; assay: Induction of apoptosis in human MCF7 cells assessed as total apoptotic cells at 1 uM after 48 hrs by Annexin V-FITC and propidium iodide staining based flow cytometry (reference value: 10 %); type: functional
Outline: (§3)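 MCF-7 cells were seeded at 1 × 10^5 cells/mL and treated for 48 h at 0.01, 0.1 and 1 µM; vehicle was 0.1% v/v ethanol. Annexin V staining was done on ice in the dark for 30 min in HEPES/NaCl/CaCl2 binding buffer, followed by PI. Flow cytometry scored early apoptotic (Annexin V+/PI−) and late apoptotic (Annexin V+/PI+) cells; total apoptotic is Annexin V-positive cells.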

[6] = tested on: HT-29; assay: Antiangiogenic activity in human HT29 cells assessed as reduction in IL-1alpha secretion at 5 uM after 24 hrs by ELISA; type: functional, cell-based
Outline: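 HT-29 cells at 5 x 10^4 per well, cultured 24 h and then exposed to 5 µM compound. Conditioned medium collected on ice and stored at -80 °C. Cytokines and angiogenic, vascular-injury and chemokine factors measured by multiplex panels with overnight supernatant incubation (Angiogenesis Panel 1 and Vascular Injury Panel 2 same day). Medium undiluted except 1:4 for Vascular Injury Panel 2. Secretion normalised to lysate protein by BCA.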

[7] = tested on: MCF7; assay: Cell cycle arrest in human MCF7 cells assessed as accumulation at sub-G1 phase at 1 uM measured after 72 hrs by PI staining based flow cytometry analysis; type: functional
Outline: (§4)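 Cells (1 × 10^5/well) were treated at 1 µM for 24, 48 and 72 h; vehicle was 0.1% v/v ethanol. Cells were trypsinised, fixed in ice-cold 70% ethanol overnight at −20 °C, then stained with PI (50 µg/mL) plus DNase-free RNase A (50 µg/mL) at 37 °C for 30 min. DNA content of 10,000 cells per group was read by flow cytometry at 488 nm.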

[8] = molecular target: T1, Tubulin (Homo sapiens) (UniProt P68371+Q9H4B7+P0DPH7+P68366+Q13509+Q71U36+P04350+Q3ZCM7+P07437+P68363+Q9BQE3+Q6PEY2+Q13885+Q9BVA1+Q9BUF5); assay: Induction of microtubule depolymerization in human MCF7 cells assessed as induction of cell rounding at 100 nM for 5 hrs by immunofluorescence staining based confocal microscopic analysis
Outline: (§5)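 MCF-7 cells were seeded at 1 × 10^5 cells/mL on chamber slides and treated at 0.01, 0.05 and 0.1 µM. Controls were vehicle (1% v/v ethanol), CA-4 (0.01 µM) and paclitaxel (1 µM). Cells were fixed and stained with anti-α-tubulin-FITC (DM1A) and Alexa Fluor 488, then counterstained with DAPI. Imaging was by confocal microscopy over three separate experiments.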

[9] = tested on: MCF7; assay: Induction of apoptosis in human MCF7 cells assessed as late apoptotic cells after 48 hrs by Annexin V-FITC and propidium iodide staining based flow cytometry; type: functional, cell-based; conditions: dose 10-1000 nM; outline: as §3
[10] = species: Bos taurus; assay: Inhibition of bovine brain tubulin polymerization at 10 uM measured at 30 sec interval for 30 mins in presence of GTP by turbidimetry-based spectrophotometric method
[11] = Selectivity index, ratio of IC50 for human MCF7 cells to IC50 for human HT-29 cells assessed as reduction in cell viability after 72 hrs by alamar blue assay; type: functional
[12] = tested on: HT-29; assay: Cell cycle arrest in human HT-29 cells assessed as accumulation at G2/M phase at 1 uM measured by PI staining based flow cytometry analysis; type: functional; conditions: TDE = time-dependent effect; outline: as §4
[13] = tested on: MCF7; assay: Cell cycle arrest in human MCF7 cells assessed as accumulation at G2/M phase at 1 uM measured after 24 hrs by PI staining based flow cytometry analysis (reference value: 24 %); type: functional; outline: as §4
[14] = tested on: MCF7; assay: Cell cycle arrest in human MCF7 cells assessed as accumulation at G2/M phase at 1 uM measured after 48 hrs by PI staining based flow cytometry analysis (reference value: 24 %); type: functional; outline: as §4
[15] = molecular target: T1, Tubulin (Homo sapiens); assay: Induction of microtubule depolymerization in human MCF7 cells assessed as induction of cell detachment and loss of radical distribution at 100 nM for 5 hrs by immunofluorescence staining based confocal microscopic analysis; outline: as §5
[16] = tested on: MCF7; assay: Induction of apoptosis in human MCF7 cells assessed as downregulation of Bcl-2 expression level measured after 48 hrs by Western blot analysis; type: functional, cell-based; conditions: dose 0.05-0.5 µM; outline: as §2
[17] = tested on: HT-29; assay: Antiproliferative activity against human HT-29 cells assessed as reduction in cell viability after 72 hrs by alamar blue assay; type: functional, cell-based; conditions: HT-29, 72 h; outline: as §1
[18] = molecular target: T1, Tubulin (Homo sapiens); assay: Induction of microtubule depolymerization in human MCF7 cells assessed as induction of spindle formation at 10 to 50 nM for 5 hrs by immunofluorescence staining based confocal microscopic analysis; type: cell-based; conditions: dose 10-50 nM; outline: as §5

IC50 [2]: 22 nM
microsomal CLint at 3 µM [4]: 14.2 µL/min/mg
Activity [8]: Active
Activity [15]: Active
IC50 [17]: 3 nM
Activity [18]: Active
Structure (SMILES): COc1ccc([C@H]2[C@H](O)C(=O)N2c2cc(OC)c(OC)c(OC)c2)cc1F
IC50 [1]: > 50000 nM
Activity [3]: Dose-dependent effect
Activity [5]: 35%
Activity [6]: inactive
Activity [7]: 15%
Activity [9]: Dose-dependent effect
inhibition [10]: Active
Ratio IC50 [11]: 7.33
Activity [12]: Tde
Activity [13]: 66%
Activity [14]: 75%
Activity [16]: Dose-dependent effect
